Experiment [1] concerns the target T1, Neuronal acetylcholine receptor; alpha4/beta2 (Homo sapiens, UniProt P17787+P43681). The experiment is described as follows: Displacement of [3H]-epibatidine from human nAChR alpha4beta2 expressed in human SH-EP1 cells. The format is cell-based. The essentials:
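Radioligand binding using [3H]-epibatidine on human α4β2 nAChR expressed in SH-EP1 cells. Affinity reported as Ki, given as the mean.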
For orientation: Loss of bound radioactivity is the signal in a displacement assay; it reports binding, not function.

The target in experiment [2] is Neuronal acetylcholine receptor subunit alpha-7 (Homo sapiens, UniProt P36544). Kind of experiment: Binding affinity to human nAChR alpha7 expressed in HEK cells coexpressing RIC3. The format is cell-based, HEK293. The essentials:
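Binding measured at human α7 nAChR in HEK cells coexpressing RIC3. Affinity reported as Ki, given as the mean.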

Experiment [3] addresses T2, Neuronal acetylcholine receptor; alpha3/beta4 (Homo sapiens, UniProt P30926+P32297). The experiment is described as follows: Binding affinity to human ganglionic nAChR alpha3beta4 expressed in human SHSY-5Y cells. The class given is cell-based, SH-SY5Y. A digest of the protocol:
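Binding measured on the α3β4 subtype endogenous to human SHSY-5Y clonal cells. Affinity reported as Ki, given as the mean.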

For experiment [4], the target named is Acetylcholine receptor; alpha1/beta1/delta/gamma (Homo sapiens, UniProt P02708+P07510+P11230+Q07001). The experiment is described as follows: Binding affinity to human muscle nAChR alpha1beta1gammadelta expressed in human TE-671 cells. The class given is cell-based. A digest of the protocol:
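Binding carried out in TE-671 cells as the muscle-type receptor source. Affinity reported as Ki, given as the mean.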

The target of experiment [5] is T1, Neuronal acetylcholine receptor; alpha4/beta2. Kind of experiment: Antagonist activity at human nAChR alpha4beta2 expressed in human SH-EP1 cells assessed as calcium flux by fluorescence analysis relative to nicotine. The format is functional, cell-based. For orientation: Calcium assays in cells follow changes in intracellular calcium, usually with a dye or a luminescent sensor.

Experiment [6] has as its target Neuronal acetylcholine receptor; alpha4/beta2 (Rattus norvegicus, UniProt P09483+P12390). Kind of experiment: Displacement of [3H]-nicotine from rat nAChR alpha4beta2 in rat cortex.
The target of experiment [7] is T2, Neuronal acetylcholine receptor; alpha3/beta4. The experiment is described as follows: Agonist activity at human ganglionic nAChR alpha3beta4 expressed in human SHSY-5Y cells assessed as calcium flux by fluorescence analysis.
Experiment [8] shares this target. The experiment is described as follows: Agonist activity at human ganglionic nAChR alpha3beta4 expressed in human SHSY-5Y cells assessed as calcium flux by fluorescence analysis relative to nicotine. The following applies: SH-SY5Y.

Structures are written as SMILES.

T2 sequence (P30926 whole entry): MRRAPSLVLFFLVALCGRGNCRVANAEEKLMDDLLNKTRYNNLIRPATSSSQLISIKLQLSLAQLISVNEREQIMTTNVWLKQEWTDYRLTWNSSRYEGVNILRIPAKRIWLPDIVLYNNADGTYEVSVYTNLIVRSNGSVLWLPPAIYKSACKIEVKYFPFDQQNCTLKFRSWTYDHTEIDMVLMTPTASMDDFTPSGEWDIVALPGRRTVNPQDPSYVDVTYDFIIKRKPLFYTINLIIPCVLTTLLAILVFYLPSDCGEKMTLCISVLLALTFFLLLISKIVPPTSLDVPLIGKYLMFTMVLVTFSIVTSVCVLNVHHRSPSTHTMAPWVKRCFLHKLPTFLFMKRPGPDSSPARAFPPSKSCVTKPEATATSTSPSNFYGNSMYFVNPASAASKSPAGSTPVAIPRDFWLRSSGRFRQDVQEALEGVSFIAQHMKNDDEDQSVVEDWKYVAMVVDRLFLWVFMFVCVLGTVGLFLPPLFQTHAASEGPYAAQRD
T2 sequence (P32297 whole entry): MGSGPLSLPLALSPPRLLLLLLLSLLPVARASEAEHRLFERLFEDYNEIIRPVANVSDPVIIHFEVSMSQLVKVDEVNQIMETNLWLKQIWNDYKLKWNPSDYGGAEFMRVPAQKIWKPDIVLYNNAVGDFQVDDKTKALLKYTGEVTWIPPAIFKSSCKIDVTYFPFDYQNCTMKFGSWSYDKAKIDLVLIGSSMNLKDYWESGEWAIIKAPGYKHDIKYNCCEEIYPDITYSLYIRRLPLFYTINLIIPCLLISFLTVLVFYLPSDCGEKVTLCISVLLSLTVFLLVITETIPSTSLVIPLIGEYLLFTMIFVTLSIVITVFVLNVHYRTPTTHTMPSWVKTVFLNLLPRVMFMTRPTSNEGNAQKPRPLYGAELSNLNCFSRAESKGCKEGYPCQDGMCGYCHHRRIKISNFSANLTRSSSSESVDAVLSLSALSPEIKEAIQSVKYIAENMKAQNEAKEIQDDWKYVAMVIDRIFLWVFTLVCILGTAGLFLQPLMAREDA
T1 sequence (P17787 whole entry): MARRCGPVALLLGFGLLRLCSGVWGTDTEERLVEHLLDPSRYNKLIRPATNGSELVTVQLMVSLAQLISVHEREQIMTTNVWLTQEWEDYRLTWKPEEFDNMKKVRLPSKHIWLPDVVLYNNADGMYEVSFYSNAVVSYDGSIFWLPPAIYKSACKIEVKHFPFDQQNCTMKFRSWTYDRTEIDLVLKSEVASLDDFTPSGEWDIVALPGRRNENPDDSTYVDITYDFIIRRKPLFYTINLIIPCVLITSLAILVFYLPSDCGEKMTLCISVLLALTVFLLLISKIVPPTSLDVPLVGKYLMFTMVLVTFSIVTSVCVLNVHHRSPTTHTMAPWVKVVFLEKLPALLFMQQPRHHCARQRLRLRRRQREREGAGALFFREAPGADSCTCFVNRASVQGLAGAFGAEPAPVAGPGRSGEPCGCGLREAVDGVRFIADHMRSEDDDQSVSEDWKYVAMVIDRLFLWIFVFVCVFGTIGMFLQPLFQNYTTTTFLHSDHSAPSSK
T1 sequence (P43681 whole entry): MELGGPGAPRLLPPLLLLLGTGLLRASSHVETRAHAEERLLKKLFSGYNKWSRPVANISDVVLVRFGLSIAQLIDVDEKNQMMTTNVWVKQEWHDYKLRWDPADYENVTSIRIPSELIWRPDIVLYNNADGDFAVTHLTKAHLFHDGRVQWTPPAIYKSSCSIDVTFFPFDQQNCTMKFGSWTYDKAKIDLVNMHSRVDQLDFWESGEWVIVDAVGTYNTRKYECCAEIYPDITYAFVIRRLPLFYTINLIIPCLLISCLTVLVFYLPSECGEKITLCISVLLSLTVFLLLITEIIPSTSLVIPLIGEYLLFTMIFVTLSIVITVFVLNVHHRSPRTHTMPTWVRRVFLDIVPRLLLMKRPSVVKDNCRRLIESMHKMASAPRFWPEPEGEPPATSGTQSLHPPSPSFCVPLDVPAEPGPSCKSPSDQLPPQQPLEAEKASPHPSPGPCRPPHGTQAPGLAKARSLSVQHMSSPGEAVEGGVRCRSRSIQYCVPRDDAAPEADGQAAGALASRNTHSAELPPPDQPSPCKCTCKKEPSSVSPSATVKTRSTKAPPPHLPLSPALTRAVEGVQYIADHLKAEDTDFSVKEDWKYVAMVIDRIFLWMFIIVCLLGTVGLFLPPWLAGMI
Chain of Neuronal acetylcholine receptor subunit alpha-7 (P36544 whole entry): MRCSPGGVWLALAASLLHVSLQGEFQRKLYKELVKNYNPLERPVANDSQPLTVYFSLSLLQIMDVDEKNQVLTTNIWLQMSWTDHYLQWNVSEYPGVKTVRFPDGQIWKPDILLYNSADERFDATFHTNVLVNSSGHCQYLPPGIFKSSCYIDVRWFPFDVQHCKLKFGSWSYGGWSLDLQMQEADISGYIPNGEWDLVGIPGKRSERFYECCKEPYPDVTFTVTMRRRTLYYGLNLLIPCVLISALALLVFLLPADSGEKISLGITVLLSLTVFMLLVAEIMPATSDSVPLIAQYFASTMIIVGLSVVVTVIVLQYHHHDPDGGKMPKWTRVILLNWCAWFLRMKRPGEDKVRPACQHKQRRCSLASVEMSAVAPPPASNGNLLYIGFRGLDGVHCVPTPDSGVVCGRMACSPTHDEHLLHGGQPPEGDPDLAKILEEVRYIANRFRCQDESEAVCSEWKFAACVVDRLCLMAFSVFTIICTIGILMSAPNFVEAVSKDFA
Chain of Acetylcholine receptor; alpha1/beta1/delta/gamma (P02708 whole entry): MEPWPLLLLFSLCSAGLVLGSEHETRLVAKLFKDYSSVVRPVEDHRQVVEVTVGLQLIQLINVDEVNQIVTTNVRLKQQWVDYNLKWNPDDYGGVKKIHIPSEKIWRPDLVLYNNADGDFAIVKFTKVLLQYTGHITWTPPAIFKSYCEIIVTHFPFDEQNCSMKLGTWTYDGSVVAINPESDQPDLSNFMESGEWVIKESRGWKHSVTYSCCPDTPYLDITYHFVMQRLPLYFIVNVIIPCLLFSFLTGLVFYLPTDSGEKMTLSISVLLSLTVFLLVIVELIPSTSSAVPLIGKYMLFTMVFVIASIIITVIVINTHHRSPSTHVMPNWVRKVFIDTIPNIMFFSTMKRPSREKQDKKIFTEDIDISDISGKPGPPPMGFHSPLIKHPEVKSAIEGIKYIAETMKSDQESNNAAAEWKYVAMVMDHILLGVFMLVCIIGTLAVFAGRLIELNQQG
Chain of Acetylcholine receptor; alpha1/beta1/delta/gamma (P07510 whole entry): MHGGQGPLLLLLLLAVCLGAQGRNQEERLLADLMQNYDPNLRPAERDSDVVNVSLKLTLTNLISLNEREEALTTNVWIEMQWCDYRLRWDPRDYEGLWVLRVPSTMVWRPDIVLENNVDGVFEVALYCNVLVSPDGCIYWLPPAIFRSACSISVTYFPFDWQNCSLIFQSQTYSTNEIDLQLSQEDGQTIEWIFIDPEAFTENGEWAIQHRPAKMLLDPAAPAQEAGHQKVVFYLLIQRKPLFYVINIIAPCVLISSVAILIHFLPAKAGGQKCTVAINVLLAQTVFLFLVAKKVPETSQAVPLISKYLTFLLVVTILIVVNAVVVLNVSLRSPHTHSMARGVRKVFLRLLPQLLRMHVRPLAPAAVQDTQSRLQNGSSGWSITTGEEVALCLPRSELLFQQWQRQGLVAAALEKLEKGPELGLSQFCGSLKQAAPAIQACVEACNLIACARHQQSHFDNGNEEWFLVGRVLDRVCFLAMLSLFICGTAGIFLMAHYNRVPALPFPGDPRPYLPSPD
Chain of Acetylcholine receptor; alpha1/beta1/delta/gamma (P11230 whole entry): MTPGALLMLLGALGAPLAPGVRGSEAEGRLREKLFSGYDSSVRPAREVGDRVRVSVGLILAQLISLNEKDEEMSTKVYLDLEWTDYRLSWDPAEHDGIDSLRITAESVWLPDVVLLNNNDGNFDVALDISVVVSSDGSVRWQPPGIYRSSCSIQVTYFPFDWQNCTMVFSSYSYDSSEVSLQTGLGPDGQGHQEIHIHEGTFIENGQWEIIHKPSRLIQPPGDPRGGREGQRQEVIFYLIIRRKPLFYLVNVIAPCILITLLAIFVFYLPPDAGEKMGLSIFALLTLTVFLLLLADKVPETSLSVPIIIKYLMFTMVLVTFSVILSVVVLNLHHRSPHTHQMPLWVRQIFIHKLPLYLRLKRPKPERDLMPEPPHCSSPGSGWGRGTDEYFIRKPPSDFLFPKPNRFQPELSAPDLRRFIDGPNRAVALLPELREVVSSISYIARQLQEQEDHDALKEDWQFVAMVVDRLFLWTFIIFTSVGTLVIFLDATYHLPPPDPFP
Chain of Acetylcholine receptor; alpha1/beta1/delta/gamma (Q07001 whole entry): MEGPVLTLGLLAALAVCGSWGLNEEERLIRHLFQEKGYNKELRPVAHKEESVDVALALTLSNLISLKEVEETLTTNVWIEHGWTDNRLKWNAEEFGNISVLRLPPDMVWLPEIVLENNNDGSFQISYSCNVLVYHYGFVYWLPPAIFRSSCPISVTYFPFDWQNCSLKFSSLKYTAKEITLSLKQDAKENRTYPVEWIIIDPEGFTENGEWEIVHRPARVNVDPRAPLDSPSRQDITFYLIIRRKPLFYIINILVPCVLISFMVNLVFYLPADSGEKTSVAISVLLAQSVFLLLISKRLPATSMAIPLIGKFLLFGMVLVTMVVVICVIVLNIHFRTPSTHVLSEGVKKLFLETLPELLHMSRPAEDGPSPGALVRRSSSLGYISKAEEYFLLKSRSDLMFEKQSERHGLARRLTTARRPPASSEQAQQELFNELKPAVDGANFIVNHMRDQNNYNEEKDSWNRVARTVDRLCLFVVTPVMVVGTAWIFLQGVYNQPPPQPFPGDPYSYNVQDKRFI

`c1cncc(N2CCC3(CC4CCN3C4)C2)c1` (stereo unspecified): the Ki in experiment [1] is 0.029 µM; in experiment [2], 7.9 µM; in experiment [3] it was 2.4 µM; in experiment [4] it was 9.9 µM; in experiment [6], 0.04 µM. Moreover, the Emax in experiment [5] stood at 92%; in experiment [8], 3.1%. Further, the EC50 in experiment [7] was determined as 31 µM.

Take `c1cncc(N2CCC3(CCCN3)C2)c1` (stereo unspecified) [TC-2216]: the inhibitory constant (Ki) was 0.029 µM in experiment [1]; 6.9 µM in experiment [2]; 1.2 µM in experiment [3]; 5.7 µM in experiment [4]; 0.075 µM in experiment [6]. Moreover, the EC50 in experiment [7] is 55 µM. Besides, the Emax in experiment [8] stood at 9.6%.

On to `c1cncc(N2CCC3(CC4CCN3CC4)C2)c1` (stereo unspecified), for which the inhibition constant Ki in experiment [1] stood at 0.032 µM; in experiment [2], 8 µM; in experiment [3] it was 1.1 µM; in experiment [4] it was 11 µM; in experiment [6] it was 0.0057 µM. For the same molecule, the maximum response (Emax) was 92% in experiment [5] and 4.2% in experiment [8]. Also, the EC50 in experiment [7] was found to be 6.9 µM.

On to `c1cncc(N2CCC3(C2)C2CCN3CC2)c1` (stereo unspecified), for which the Ki in experiment [1] came to 0.01 µM; in experiment [2], 7.6 µM; in experiment [3] it was 0.56 µM; in experiment [4] it was 0.58 µM; in experiment [6], 0.034 µM. Further, the values for the Emax in experiment [5] and in experiment [8] were 92% and 29%, respectively. Besides, the concentration giving a half-maximal response (EC50) in experiment [7] turned out to be 2.6 µM.

As a reminder, the Ki is a dissociation constant, usually derived from enzyme kinetics or from competition with a known ligand. The low end stands for a stronger hold on the target, the high end for a looser hold on the target. What is called Emax is the size of the effect at its maximum, as opposed to the concentration needed. Usually EC50 stands for the midpoint of the concentration-response curve.
